A selection: hits, their analogues and other compounds. The true share with any hit is near 2.3%.
TRPC4 inh = inhibitors of mouse TRPC4 channel | Q9QUQ5 | HEK293 TRPC4beta/mu-opioid, DAMGO-evoked Fluo4 calcium flux; stronger effect = lower value | B-score at 10 µM | actives 0.39% (n = 300,000) | AID 2247;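 active = B-score over 3 SD under the library average, no early fluorescence shift, positive overall ratio signal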
Target sequence (Q9QUQ5 whole entry, looked up): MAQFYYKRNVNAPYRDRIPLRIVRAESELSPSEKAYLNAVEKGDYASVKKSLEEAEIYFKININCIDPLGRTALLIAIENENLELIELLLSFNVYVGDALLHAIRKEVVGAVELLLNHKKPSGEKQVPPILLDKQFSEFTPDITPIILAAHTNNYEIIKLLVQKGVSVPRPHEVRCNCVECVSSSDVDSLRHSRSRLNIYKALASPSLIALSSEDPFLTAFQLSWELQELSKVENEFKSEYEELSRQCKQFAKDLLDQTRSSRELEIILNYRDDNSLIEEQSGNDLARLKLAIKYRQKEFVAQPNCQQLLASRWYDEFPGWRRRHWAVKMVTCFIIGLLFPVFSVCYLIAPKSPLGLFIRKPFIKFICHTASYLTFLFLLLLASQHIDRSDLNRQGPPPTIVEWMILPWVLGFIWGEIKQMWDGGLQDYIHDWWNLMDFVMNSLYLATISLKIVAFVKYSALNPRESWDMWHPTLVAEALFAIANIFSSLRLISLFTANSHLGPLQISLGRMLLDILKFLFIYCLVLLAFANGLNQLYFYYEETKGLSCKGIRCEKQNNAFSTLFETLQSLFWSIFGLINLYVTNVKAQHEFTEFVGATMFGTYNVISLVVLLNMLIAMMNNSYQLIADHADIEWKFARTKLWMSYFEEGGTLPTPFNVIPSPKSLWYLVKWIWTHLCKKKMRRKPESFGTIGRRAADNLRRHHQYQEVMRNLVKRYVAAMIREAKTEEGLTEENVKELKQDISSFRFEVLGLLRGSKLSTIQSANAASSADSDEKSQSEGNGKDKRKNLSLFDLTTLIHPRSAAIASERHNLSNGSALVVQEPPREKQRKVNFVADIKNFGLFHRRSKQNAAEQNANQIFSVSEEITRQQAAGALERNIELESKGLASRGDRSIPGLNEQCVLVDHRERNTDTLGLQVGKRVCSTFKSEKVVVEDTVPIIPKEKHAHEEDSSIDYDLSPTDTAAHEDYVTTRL
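Assay system: Stable TRPC4beta/mu-opioid receptor HEK293 cells | Reagent: DAMGO in two steps, submaximal then maximal | Compound dosing: Single concentration per test compound | Signal: Fluo4 Ca2+ flux fluorescence | Evaluation: Per-well B score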
TRPC4 PAM = allosteric potentiators of mouse TRPC4 channel; Q9QUQ5; HEK293 TRPC4beta/mu-opioid, DAMGO EC20, Fluo-4 Ca2+ flux; stronger effect = higher value; actives 0.42% (n = 310,000); B-score at 10 µM; AID 2227;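 active = B-score of calcium response area above 5 SD of library B-scores, with initial fluorescence ratio within 5 SD of library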
TRPC6 inh = blocks the mouse TRPC6 cation channel; AID 2553; Q61143; HEK293-TRPC6, membrane potential dye, ACh-evoked depolarization; stronger effect = lower value; actives 1.1% (n = 310,000); B-score at 10 µM;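 active = B-score under library mean minus 3 SD, initial fluorescence not abnormally high, positive integrated signal ratio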;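 also: B-score derived from integrated fluorescence ratio over the kinetic read; more negative B-score means stronger inhibition of depolarization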
TRPC4 act = activators of mouse TRPC4 channel | Q9QUQ5 | HEK293 TRPC4beta/mu-opioid, Fluo4 calcium fluorescence; stronger effect = higher value | B-score at 10 µM | actives 0.49% (n = 310,000);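 active = B-score above 5 SD of library B-scores, and initial fluorescence ratio not above library mean plus 5 SD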;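 also: positive B-score marks a calcium rise read as TRPC4 activation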
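System – HEK293 cells stably co-expressing mouse TRPC4beta and mu-opioid receptor · Signal – Fluo4 calcium-sensitive dye fluorescence, kinetic, 1 Hz baseline · Benchmarks – buffer (low) and maximal DAMGO (high) · Read-out – B score of integrated fluorescence ratio per well · Incubation – dye loading 45 min room temperature, 110 s kinetic read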
TRPC6 activator = activators of mouse TRPC6 channel. HEK293-TRPC6 membrane potential dye fluorescence; stronger effect = higher value. B-score at 10 µM. actives 0.13% (n = 310,000). AID 2550;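 active = B-score of the integrated fluorescence ratio above library mean plus 3 SD, and starting fluorescence ratio within library mean plus 5 SD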;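 also: higher score means more depolarization so channel activation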
TRPC4 sel inh 2 = mouse TRPC4 off-target activity of TRPC6 inhibitors, second screen | inhibition, % at 10 µM | shares compounds with TRPC6 inh | actives 42% (n = 920) | AID 2776 | HEK293 TRPC4/MOR, membrane potential dye fluorescence; channel activated by saturating DAMGO dose;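 active = compounds whose fluorescence signal differed from control wells by over 3 SD, either direction, in both duplicate plates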
TRPC4 spec = selectivity of TRPC6 inhibitors: effect on mouse TRPC4. activity change, negative = inhibition, % at 10 µM. actives 61% (n = 920). shares compounds with TRPC6 inh. HEK293 TRPC4/mu-opioid, membrane potential fluorescence;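 active = rise or fall in signal beyond 3 SD of buffer-only wells in both replicate plates, either sign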;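 also: integrated kinetic ratio of fluorescence range over baseline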
HEK293 MPD ctr 2-1 = second counter-screen for TRPC6 inhibitors: parental HEK293 cells. shares compounds with TRPC6 inh. parental HEK293 membrane potential dye fluorescence; maximal acetylcholine challenge after compound addition. signal change vs control, % at 10 µM. actives 31% (n = 920). AID 2779;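 active = membrane potential signal moving either way by over 3 SD of the maximum-effect control, in both duplicate plates, meaning non-specific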
HEK293 MPD ctr-1 = parental HEK293 nonspecific activity of TRPC6 inhibitors; shares compounds with TRPC6 inh; parental HEK293 membrane potential dye fluorescence; membrane potential signal change, % at 10 µM; actives 60% (n = 920); AID 2780;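 active = membrane potential signal shifting up or down by more than 3 SD of buffer-only wells, on both duplicate plates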
HEK293 MPD ctr-2 = parental HEK293 nonspecific activity of TRPC6 modulators. shares compounds with TRPC6 inh. membrane potential dye fluorescence. membrane potential signal change, % at 10 µM. actives 51% (n = 2,400). AID 488924;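 active = membrane potential signal moves up or down beyond 5 SD from buffer-only wells, on both duplicate plates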
HEK293 MPD ctr 2-2 = parental HEK293 nonspecific activity of TRPC6 modulators, second screen | shares compounds with TRPC6 inh | membrane potential dye fluorescence; after compound, maximal acetylcholine stimulation | inhibition, % at 10 µM | actives 14% (n = 2,400);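 active = membrane potential signal drops by more than 5 SD from the mean control signal, in both duplicate plates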
TRPC4/MOR mod = tests whether TRPC6 modulators also affect mouse TRPC4; shares compounds with TRPC6 inh; HEK293 TRPC4/mu-opioid, membrane potential fluorescence; percent change from control (negative = decrease, positive = increase), % at 10 µM; actives 69% (n = 2,400);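 active = membrane potential signal moved up or down beyond 5 SD of buffer control wells, in both duplicate plates, actives on both sides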
TRPC4/MOR inh 2 = second selectivity test of TRPC6 modulators against mouse TRPC4; shares compounds with TRPC6 inh; HEK293 TRPC4/mu-opioid, membrane potential dye fluorescence; stimulated with maximal-effect DAMGO; inhibition, % at 10 µM; actives 55% (n = 2,400);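 active = drop in membrane potential signal beyond 5 SD of the control wells in both duplicate plates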;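 also: TRPC4 counter screen for TRPC6 hits run under conditions tuned for TRPC6 not TRPC4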
TRPC6 block conf = confirmation of mouse TRPC6 inhibitors; shares compounds with TRPC6 inh; HEK293-TRPC6, membrane potential dye, ACh-evoked depolarization; AID 488960; actives 43% (n = 3,300); inhibition, % at 10 µM;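 active = fluorescence ratio falls more than 5 SD below the full-stimulation control mean, in both duplicate runs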;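 also: integrated fluorescence ratio of peak minus minimum over baseline after agonist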
TRPC6 act conf = mouse TRPC6 activator confirmation | activation, % at 10 µM | actives 11% (n = 2,800) | HEK293-TRPC6 membrane potential dye fluorescence, FDSS | shares compounds with TRPC6 inh;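 active = ratio signal rise beyond 5 SD above unstimulated control wells' mean, seen in both duplicate runs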
A number is an active result.

`CCOC(=O)c1cnc2c(Cl)cccc2c1NCCN(C)C` gave TRPC4 inh inactive, TRPC4 PAM inactive, TRPC6 inh -9.18, TRPC4 act inactive, TRPC6 activator inactive, TRPC4 sel inh 2 68.0%, TRPC4 spec -26.2%, HEK293 MPD ctr 2-1 18.0%, HEK293 MPD ctr-1 -448.0%, TRPC6 block conf 72.6% and TRPC6 act conf inactive.
`O=C(N/N=C/c1sc(N2CCOCC2)nc1-c1ccccc1)c1cccc(S(=O)(=O)N2CCCC2)c1` gave TRPC4 inh inactive, TRPC4 PAM inactive, TRPC6 inh -5.9, TRPC4 act inactive, TRPC6 activator inactive, HEK293 MPD ctr-2 454%, HEK293 MPD ctr 2-2 inactive, TRPC4/MOR mod -56%, TRPC4/MOR inh 2 inactive, TRPC6 block conf inactive and TRPC6 act conf inactive.
Screening CCC(CC)C(=O)Nc1nnc(S(=O)(=O)N2c3ccccc3CC2C)s1 (centres undefined) returned TRPC4 inh inactive, TRPC4 PAM inactive, TRPC6 inh inactive, TRPC4 act inactive and TRPC6 activator inactive.
Screening Cc1oc(-c2ccc(Cl)cc2)nc1CN1CCCC(C(=O)NCc2ccco2)C1 (centres undefined) returned TRPC4 inh inactive, TRPC4 PAM inactive, TRPC6 inh -6.7, TRPC4 act inactive, TRPC6 activator 15.7, HEK293 MPD ctr-2 114.5%, HEK293 MPD ctr 2-2 inactive, TRPC4/MOR mod 20.0%, TRPC4/MOR inh 2 51.0%, TRPC6 block conf 47.0% and TRPC6 act conf 92.5%.
Cc1ccc(NC(=O)COc2ccccc2CNC(C)(C)CC(C)(C)C)cc1 was read as TRPC4 inh inactive, TRPC4 PAM inactive, TRPC6 inh inactive, TRPC4 act inactive, TRPC6 activator 14, HEK293 MPD ctr-2 296%, HEK293 MPD ctr 2-2 inactive, TRPC4/MOR mod 71%, TRPC4/MOR inh 2 inactive, TRPC6 block conf inactive and TRPC6 act conf 176%.
`CC[n+]1c(/C=C/c2ccc(OC(C)=O)c(OC)c2)ccc2ccccc21` gave TRPC4 inh inactive, TRPC4 PAM inactive, TRPC6 inh -7.6, TRPC4 act inactive, TRPC6 activator inactive, HEK293 MPD ctr-2 -264%, HEK293 MPD ctr 2-2 124%, TRPC4/MOR mod -45%, TRPC4/MOR inh 2 70%, TRPC6 block conf 77% and TRPC6 act conf inactive.
For COc1ccc(COC(=O)c2sc3nc4n(c(=O)c3c2C)CCC4)cc1 the results were TRPC4 inh inactive, TRPC4 PAM inactive, TRPC6 inh inactive, TRPC4 act inactive and TRPC6 activator inactive.

Bioassay records: PubChem BioAssay, Johns Hopkins Ion Channel Center
